This note sets out measurements from ChEMBL document CHEMBL1143579, “Synthesis and pharmacology of N1-substituted piperazine-2,3-dicarboxylic acid derivatives acting as NMDA receptor antagonists” (J Med Chem, 2005).

Each structure is given as a SMILES string.

In experiment [1] the target is Glutamate NMDA receptor; Grin1/Grin2c (Rattus norvegicus, UniProt P35439+Q00961). The experiment in a line: Inhibitory constant against (S)-glutamate and glycine evoked currents mediated by N-methyl-D-aspartate glutamate receptor NR1a/NR2C expressed in Xenopus oocytes. It counts as cell-based, Oocyte. Summed up:
(§1)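 Xenopus laevis oocytes were injected with NR1a and NR2 subunit RNA (1:3 molar ratio, 15-30 ng total) and held in ND-96 at 17 °C for 1-5 days. Currents were recorded by two-microelectrode voltage clamp at a holding potential of […] in 116 mM NaCl, 2 mM KCl, 2 mM BaCl2, 5 mM HEPES, pH 7.4. The steady plateau response to bath-applied 10 µM L-glutamate plus 10 µM glycine was measured. Apparent Ki was obtained as IC50(obs)/(1 + [agonist]/EC50).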

For experiment [2], the target named is Glutamate NMDA receptor; Grin1/Grin2b (Rattus norvegicus, UniProt P35439+Q00960). The experiment in a line: Inhibitory constant against (S)-glutamate and glycine evoked currents mediated by N-methyl-D-aspartate glutamate receptor NR1a/NR2B expressed in Xenopus oocytes. Type of experiment: cell-based, Oocyte. Summed up: as §1
Experiment [3] can be described thus: Inhibitory constant against (S)-glutamate and glycine evoked currents mediated by N-methyl-D-aspartate glutamate receptor NR1a/NR2D expressed in Xenopus oocytes. Type of experiment: cell-based, Rattus norvegicus. Particulars: oocyte. Summed up: (§2)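 Xenopus laevis oocytes were injected with NR1a and NR2 subunit RNA (1:3 molar ratio, 15-30 ng total) and held in ND-96 at 17 °C for 1-5 days. The steady plateau response to bath-applied 10 µM L-glutamate plus 10 µM glycine was measured. Apparent Ki was obtained as IC50(obs)/(1 + [agonist]/EC50).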

Experiment [4] concerns the target Glutamate NMDA receptor; Grin1/Grin2a (Rattus norvegicus, UniProt P35439+Q00959). The experiment in a line: Inhibitory constant against (S)-glutamate and glycine evoked currents mediated by N-methyl-D-aspartate glutamate receptor NR1a/NR2A expressed in Xenopus oocytes. It counts as cell-based, Oocyte. Summed up: as §2

Chain of Glutamate NMDA receptor; Grin1/Grin2b (Q00960 whole entry, other chains not shown): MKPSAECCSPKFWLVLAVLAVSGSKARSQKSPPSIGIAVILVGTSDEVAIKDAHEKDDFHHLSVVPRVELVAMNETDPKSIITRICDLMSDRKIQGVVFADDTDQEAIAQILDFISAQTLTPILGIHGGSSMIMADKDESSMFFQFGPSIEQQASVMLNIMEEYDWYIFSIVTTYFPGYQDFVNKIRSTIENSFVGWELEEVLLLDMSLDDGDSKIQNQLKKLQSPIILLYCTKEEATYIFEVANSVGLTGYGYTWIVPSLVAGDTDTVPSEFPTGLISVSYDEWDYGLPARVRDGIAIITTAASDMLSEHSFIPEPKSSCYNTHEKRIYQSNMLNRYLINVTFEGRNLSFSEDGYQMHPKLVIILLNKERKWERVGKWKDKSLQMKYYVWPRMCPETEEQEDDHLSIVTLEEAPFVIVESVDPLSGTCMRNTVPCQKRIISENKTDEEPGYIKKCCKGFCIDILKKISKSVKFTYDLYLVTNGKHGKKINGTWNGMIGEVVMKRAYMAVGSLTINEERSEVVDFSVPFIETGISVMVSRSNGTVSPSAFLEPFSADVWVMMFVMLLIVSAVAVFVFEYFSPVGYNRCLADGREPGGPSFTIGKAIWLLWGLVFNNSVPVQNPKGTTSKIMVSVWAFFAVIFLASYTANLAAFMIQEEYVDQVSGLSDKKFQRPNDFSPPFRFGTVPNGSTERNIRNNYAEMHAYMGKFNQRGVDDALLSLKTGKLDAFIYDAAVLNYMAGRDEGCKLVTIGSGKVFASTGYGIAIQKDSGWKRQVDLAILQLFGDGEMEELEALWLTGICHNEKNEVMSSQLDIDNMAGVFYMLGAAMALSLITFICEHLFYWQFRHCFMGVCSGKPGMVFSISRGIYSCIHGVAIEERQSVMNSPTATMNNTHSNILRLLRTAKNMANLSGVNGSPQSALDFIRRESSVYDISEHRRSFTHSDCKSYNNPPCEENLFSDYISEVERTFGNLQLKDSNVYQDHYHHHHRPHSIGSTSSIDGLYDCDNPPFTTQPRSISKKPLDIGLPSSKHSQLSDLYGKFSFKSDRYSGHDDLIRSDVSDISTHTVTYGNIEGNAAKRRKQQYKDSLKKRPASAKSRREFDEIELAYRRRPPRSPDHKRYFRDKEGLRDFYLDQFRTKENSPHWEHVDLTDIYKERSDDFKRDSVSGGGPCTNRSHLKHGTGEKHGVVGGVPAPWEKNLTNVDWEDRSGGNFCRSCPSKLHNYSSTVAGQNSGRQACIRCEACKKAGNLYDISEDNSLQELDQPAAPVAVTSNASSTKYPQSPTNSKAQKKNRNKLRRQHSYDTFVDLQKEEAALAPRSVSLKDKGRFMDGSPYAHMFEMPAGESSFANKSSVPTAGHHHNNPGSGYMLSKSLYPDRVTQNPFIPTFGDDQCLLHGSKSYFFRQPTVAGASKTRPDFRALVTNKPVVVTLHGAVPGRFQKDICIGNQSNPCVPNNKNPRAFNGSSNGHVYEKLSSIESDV
Chain of Glutamate NMDA receptor; Grin1/Grin2c (Q00961 whole entry, other chains not shown): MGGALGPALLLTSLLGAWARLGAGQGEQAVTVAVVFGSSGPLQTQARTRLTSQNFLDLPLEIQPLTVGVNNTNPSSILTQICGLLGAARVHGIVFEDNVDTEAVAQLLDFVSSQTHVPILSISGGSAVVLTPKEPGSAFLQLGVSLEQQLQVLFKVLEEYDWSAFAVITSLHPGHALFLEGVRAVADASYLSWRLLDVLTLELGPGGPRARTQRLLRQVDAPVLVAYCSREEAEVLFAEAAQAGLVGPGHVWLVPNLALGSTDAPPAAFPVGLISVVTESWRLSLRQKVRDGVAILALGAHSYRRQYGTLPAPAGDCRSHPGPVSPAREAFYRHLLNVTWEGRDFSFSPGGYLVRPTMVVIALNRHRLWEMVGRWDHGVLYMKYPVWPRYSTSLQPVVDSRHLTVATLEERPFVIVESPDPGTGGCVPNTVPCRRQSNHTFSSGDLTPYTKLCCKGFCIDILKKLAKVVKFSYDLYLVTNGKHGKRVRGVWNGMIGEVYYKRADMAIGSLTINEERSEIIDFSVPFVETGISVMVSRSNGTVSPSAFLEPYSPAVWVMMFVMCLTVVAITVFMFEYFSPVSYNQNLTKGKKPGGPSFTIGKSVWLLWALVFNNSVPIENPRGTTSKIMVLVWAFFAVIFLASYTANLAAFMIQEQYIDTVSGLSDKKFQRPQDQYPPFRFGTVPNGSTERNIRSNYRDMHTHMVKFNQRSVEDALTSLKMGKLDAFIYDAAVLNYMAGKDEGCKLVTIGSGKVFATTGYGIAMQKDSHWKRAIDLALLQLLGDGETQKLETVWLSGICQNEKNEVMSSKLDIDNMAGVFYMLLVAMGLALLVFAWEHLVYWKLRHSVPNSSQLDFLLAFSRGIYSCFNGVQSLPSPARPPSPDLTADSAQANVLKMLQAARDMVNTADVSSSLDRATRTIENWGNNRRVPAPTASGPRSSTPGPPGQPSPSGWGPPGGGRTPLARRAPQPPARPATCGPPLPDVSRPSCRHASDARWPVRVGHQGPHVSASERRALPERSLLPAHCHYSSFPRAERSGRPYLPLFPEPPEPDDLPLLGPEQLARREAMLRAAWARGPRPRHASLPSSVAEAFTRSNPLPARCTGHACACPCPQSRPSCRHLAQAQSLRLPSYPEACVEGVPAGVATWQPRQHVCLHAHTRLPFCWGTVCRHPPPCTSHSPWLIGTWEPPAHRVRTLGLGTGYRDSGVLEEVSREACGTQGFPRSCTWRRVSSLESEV
Chain of Glutamate NMDA receptor; Grin1/Grin2a (Q00959 whole entry, other chains not shown): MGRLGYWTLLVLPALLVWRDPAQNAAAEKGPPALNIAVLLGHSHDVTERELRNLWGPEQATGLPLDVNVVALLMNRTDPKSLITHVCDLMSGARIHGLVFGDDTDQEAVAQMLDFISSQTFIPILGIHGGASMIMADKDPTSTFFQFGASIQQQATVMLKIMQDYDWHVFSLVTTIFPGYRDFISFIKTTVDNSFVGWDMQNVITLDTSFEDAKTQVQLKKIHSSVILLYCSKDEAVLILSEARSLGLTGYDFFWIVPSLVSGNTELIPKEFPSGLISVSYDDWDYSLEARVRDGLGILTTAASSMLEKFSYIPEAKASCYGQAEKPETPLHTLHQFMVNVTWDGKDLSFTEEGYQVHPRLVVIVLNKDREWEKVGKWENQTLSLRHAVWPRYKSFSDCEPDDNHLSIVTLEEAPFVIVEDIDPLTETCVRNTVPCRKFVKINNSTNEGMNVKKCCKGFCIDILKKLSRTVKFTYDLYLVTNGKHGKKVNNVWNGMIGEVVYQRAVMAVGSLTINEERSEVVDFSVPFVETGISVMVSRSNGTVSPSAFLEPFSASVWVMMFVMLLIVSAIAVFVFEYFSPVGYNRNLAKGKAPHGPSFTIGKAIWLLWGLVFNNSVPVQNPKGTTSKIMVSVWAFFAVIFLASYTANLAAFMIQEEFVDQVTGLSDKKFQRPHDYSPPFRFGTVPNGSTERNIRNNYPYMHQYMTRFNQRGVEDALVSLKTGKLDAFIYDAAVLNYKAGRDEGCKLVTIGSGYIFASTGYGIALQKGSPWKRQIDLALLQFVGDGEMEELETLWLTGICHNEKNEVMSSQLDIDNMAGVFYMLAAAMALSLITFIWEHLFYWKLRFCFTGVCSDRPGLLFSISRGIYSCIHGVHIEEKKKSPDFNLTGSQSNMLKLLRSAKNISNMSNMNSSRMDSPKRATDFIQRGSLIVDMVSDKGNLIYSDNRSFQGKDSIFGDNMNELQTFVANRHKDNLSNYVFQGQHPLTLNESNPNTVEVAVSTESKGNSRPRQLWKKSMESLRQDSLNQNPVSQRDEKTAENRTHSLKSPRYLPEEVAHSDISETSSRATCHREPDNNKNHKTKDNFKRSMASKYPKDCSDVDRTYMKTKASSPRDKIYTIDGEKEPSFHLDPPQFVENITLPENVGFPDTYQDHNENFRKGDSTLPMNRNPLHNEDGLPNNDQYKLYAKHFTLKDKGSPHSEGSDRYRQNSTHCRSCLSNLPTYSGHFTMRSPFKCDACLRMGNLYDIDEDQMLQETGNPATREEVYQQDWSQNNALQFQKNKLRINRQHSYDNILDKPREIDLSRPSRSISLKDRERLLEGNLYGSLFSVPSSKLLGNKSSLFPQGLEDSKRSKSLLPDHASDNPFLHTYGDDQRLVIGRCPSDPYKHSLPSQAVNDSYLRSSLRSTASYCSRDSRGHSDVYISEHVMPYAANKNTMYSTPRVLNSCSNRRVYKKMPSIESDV

Consider `O=C(O)[C@H]1NCCN(S(=O)(=O)c2ccc(-c3ccccc3)cc2)[C@H]1C(=O)O`, for which the Ki (commonly a dissociation constant, usually derived from enzyme kinetics or from competition with a known ligand) is 8.67 µM in experiment [1], 16.2 µM in experiment [2], 10.9 µM in experiment [3] and 13.6 µM in experiment [4].
The matching figures for `O=C(O)[C@H]1NCCN(C(=O)/C=C/c2ccc3ccccc3c2)[C@H]1C(=O)O`: 0.85 µM, 0.3 µM, 1.94 µM and 0.84 µM.
As to `O=C(O)[C@H]1NCCN(C(=O)c2ccc3ccccc3c2)[C@H]1C(=O)O`, the Ki in experiment [1] was 3.89 µM; in experiment [2], 18.2 µM.
Take `O=C(O)[C@H]1NCCN(C(=O)c2ccccc2)[C@H]1C(=O)O`: the Ki in experiment [1], in experiment [2], in experiment [3] and in experiment [4] was more than 100 µM throughout.
Regarding `O=C(O)[C@H]1NCCN(C(=O)c2ccc3ccc4ccccc4c3c2)[C@H]1C(=O)O`, the Ki in experiment [1] worked out at 4.22 µM; in experiment [2], 19.3 µM; in experiment [3] it was 2.78 µM; in experiment [4], 14.2 µM.
`O=C(O)[C@H]1NCCN(C(=O)c2ccc3c(c2)CCc2cc(Br)ccc2-3)[C@H]1C(=O)O`: the Ki in experiment [1] was determined as 0.66 µM; in experiment [2] it was 2.15 µM; in experiment [3], 1.03 µM; in experiment [4] it was 3.88 µM.
For `O=C(O)[C@H]1NCCN(C(=O)c2ccc3c(ccc4cc(Br)ccc43)c2)[C@H]1C(=O)O`, the Ki in experiment [1] amounted to 0.0994 µM; in experiment [2], 0.25 µM; in experiment [3], 0.15 µM; in experiment [4], 0.32 µM.
Turning to `O=C(O)[C@H]1NCCN(Cc2ccc3c(ccc4ccccc43)c2)[C@H]1C(=O)O`, the Ki in experiment [1] came to 2.67 µM; in experiment [2] it was 10.2 µM; in experiment [3], 3.18 µM; in experiment [4] it was 11.2 µM.
On to `O=C(O)[C@H]1NCCN(C(=O)c2ccc3c(c2)Cc2ccccc2-3)[C@H]1C(=O)O`, for which the results for the Ki in experiment [1], in experiment [2] and in experiment [3] were 1.17 µM, 3.25 µM and 2.17 µM, respectively.
For `C[C@H](NC(c1cccc2nc(O)c(O)nc12)P(=O)(O)O)c1ccc(Br)cc1` (stereo partly specified), the Ki in experiment [1] worked out at 0.0116 µM; in experiment [2], 0.067 µM; in experiment [3], 0.037 µM; in experiment [4], 0.0054 µM.
For the compound `N[C@H](CCCCCP(=O)(O)O)C(=O)O`, the Ki turned out to be 6.42 µM in experiment [1], 4.14 µM in experiment [2], 17.1 µM in experiment [3] and 0.49 µM in experiment [4].
Regarding `O=C(O)[C@H]1NCCN(C(=O)/C=C/c2ccccc2)[C@H]1C(=O)O`, the Ki in experiment [1] is 27 µM; in experiment [2] it was 18 µM; in experiment [3] it was 59.7 µM; in experiment [4], 13.2 µM.
On to `O=C1c2ccccc2-c2ccc(C(=O)N3CCN[C@H](C(=O)O)[C@@H]3C(=O)O)cc21`, for which the Ki was found to be 4.42 µM in experiment [1], 9.36 µM in experiment [2], 6.45 µM in experiment [3] and 7.97 µM in experiment [4].
Regarding `O=C(O)[C@H]1NCCN(C(=O)c2ccc3c(c2)CCc2ccccc2-3)[C@H]1C(=O)O`, the Ki was 0.29 µM in experiment [1], 0.76 µM in experiment [2], 0.57 µM in experiment [3] and 1.54 µM in experiment [4].
For `O=C(O)[C@H]1NCCN(C(=O)c2ccc(-c3ccccc3Br)cc2)[C@H]1C(=O)O`, the Ki turned out to be 8.49 µM in experiment [1], 22.1 µM in experiment [2], 12.9 µM in experiment [3] and 42.9 µM in experiment [4].
Turning to `O=C(O)[C@H]1NCCN(C(=O)c2ccc(-c3ccccc3)cc2)[C@H]1C(=O)O`, the Ki in experiment [1] was determined as 8.98 µM; in experiment [2], 5.01 µM; in experiment [3] it was 4.29 µM; in experiment [4] it was 15.8 µM.
On to `O=C(O)[C@H]1NCCN(C(=O)c2ccc(-c3ccc(F)cc3)cc2)[C@H]1C(=O)O`, for which the Ki in experiment [1] is 7.38 µM; in experiment [2], 13.4 µM; in experiment [3] it was 8.02 µM; in experiment [4] it was 8.78 µM.
Consider `O=C(O)[C@H]1NCCN(C(=O)c2ccc3c(ccc4ccccc43)c2)[C@H]1C(=O)O`, for which the Ki in experiment [1] is 0.096 µM; in experiment [2], 0.31 µM; in experiment [3], 0.125 µM; in experiment [4] it was 0.55 µM.
In the case of `O=C(O)[C@@H]1NCCN(C(=O)c2ccc3c(ccc4ccccc43)c2)[C@H]1C(=O)O`, the Ki was 4.88 µM in experiment [1], 9.08 µM in experiment [2], 6.03 µM in experiment [3] and 10.5 µM in experiment [4].
As for `O=C(O)[C@H]1CN(CCCP(=O)(O)O)CCN1`, the Ki in experiment [1] is 0.63 µM; in experiment [2] it was 0.27 µM; in experiment [3], 1.99 µM; in experiment [4] it was 0.041 µM.
For the compound `N[C@H](CCCP(=O)(O)O)C(=O)O`, the Ki in experiment [1] is 1.64 µM; in experiment [2], 0.46 µM; in experiment [3], 3.71 µM; in experiment [4], 0.28 µM.
